Columns and labels:
GL261 glioma allograft = test: PET imaging of orthotopic GL261 glioma allograft mouse models; type: in vivo
How it was run: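 Mice under isoflurane (1.5%, 0.4 L/min) in a stereotactic frame received mouse GL261 glioma cells (suspension 1 × 10^5 cells/mL) through a drilled hole by Hamilton syringe; controls received PBS. After 10 days, tumours were confirmed by T2-weighted MRI and [18F]FET PET (11.1 MBq), then the radiotracer was given i.v. T/N ratio was lesion SUV over contralateral normal brain.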

epileptic focus = test: Pilot clinical PET imaging in a patient with temporal lobe epilepsy; type: in vivo, human

SMILES | T/N ratio (GL261 glioma allograft) | SUVmean in epileptic focus (epileptic focus)
N[C@@H](Cc1ccc(OCC[18F])cc1)C(=O)O [[^18F]FET, ^18F-fluoro-ethyl-tyrosine] | 1.17 ± 0.02 | –
CCOC(=O)c1ncn2c1CN(C)C(=O)c1cc([18F])ccc1-2 [[^18F]FMZ] | – | 0.54 ± 0.28

Reference: paper PMC11959935 (Acta Pharmaceutica Sinica. B, 2025)
